Experimental findings from article PMC6205205 (Medicinal chemistry (Shariqah (United Arab Emirates)), 2018) are described below.

“Also recorded” adds a separate entry of the source.

In general, Ki refers to the equilibrium dissociation constant of an inhibitor or competing ligand from its target.

Test [1] deals with T1, IDH1(R132H) (Homo sapiens, UniProt O75874, R132H). Nature of the test: IDH1. Format: biochemical. As to conditions: for Inhibitory activity against IDH1(R132H), in words: compound screening at 50 μM.
T1 sequence (O75874 whole entry R132H): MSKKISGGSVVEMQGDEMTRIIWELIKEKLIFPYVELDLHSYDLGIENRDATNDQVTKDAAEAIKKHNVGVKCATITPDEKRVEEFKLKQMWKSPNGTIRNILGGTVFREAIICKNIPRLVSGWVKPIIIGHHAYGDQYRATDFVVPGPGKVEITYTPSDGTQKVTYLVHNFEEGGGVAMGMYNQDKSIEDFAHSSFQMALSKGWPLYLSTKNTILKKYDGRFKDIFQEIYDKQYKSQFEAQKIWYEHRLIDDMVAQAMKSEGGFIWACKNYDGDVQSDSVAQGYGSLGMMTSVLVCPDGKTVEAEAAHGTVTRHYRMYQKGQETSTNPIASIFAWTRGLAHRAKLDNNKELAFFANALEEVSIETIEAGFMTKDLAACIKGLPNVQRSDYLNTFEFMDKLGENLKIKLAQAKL
A further test concerns the target WT IDH1 (Homo sapiens, UniProt O75874). Nature of the test: Enzyme inhibition of wild-type IDH1. Format: biochemical.
The target in the next test is R132C IDH1 (Homo sapiens, UniProt O75874, R132C). Nature of the test: Enzyme inhibition of R132C mutant IDH1. Format: biochemical.
Sequence of R132C IDH1 (O75874 whole entry R132C): as the sequence (O75874 whole entry R132H) above, with H132C counted along it
Test [2] deals with BXD-3752 glioma cells without IDH1 mutation. Nature of the test: Inhibition of proliferation of glioma stem-like cells. Format: cell-based, human. As to conditions: 5 μM, 14 days treatment, no IDH1 mutation. In outline: (§1)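 Patient-derived glioma cells grown as neurospheres in serum-free medium at 37 °C, 5% CO₂, 100% humidity. Cells seeded at 2000/well and exposed to increasing concentrations of test compound for 14 days. Viability read by Cell Counting Kit-8 following the kit protocol.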

The test system of test [3] is BT142 glioma cells with R132H IDH1 mutation. The test is described as above. Format: cell-based, human. The settings on record: 5 μM, 14 days treatment. In outline: as §1
For test [4], the target named is T1, IDH1(R132H). Nature of the test: Steady-state kinetic study, mode of inhibition. Format: biochemical. The gist of the method: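 IDH1(R132H) was expressed in E. coli and purified. Initial velocities were taken as the linear rate of NADPH consumption, followed by UV absorbance at 340 nm. Test compound, α-KG and NADPH levels were each varied. Data were fitted to competitive, noncompetitive and uncompetitive models, and the best model was chosen by highest R² and lowest AICc.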

Sequence of WT IDH1 (O75874 whole entry): as the sequence (O75874 whole entry R132H) above, with H132R counted along it

Turning to `O=S(=O)(Nc1cc(Oc2ccccc2)c(O)c2ccccc12)c1ccc(Br)cc1` [Compound 1, 4-bromo-N-(4-hydroxy-3-phenoxynaphthalen-1-yl)benzenesulfonamide], affinity on IDH1(R132H) [1] was put at a Ki of 8.2 µM.

For the compound `O=S(=O)(Nc1cc(Br)c(O)c2ccccc12)c1ccc(Br)cc1` [Compound 2, 4-bromo-N-(3-bromo-4-hydroxynaphthalen-1-yl)benzenesulfonamide], the Ki on WT IDH1 is above 50 µM; at IDH1(R132H) [1], 4.1 µM; on R132C IDH1, above 50 µM. Further, the “Fold increased inhibitory activity relative to compound 1” value on IDH1(R132H) [1] (IDH1(R132H), vs compound 1) was ~ 2 fold.

As for `Cc1ccc(-c2cc(NS(=O)(=O)c3ccc(C)cc3)c3ccccc3c2O)cc1` [Compound 3, N-(4-hydroxy-3-(p-tolyl)naphthalen-1-yl)-4-methylbenzenesulfonamide], in test [2], the “Activity against proliferation of BXD-3752 glioma cells” value (“Activity … of BXD-3752 glioma cells” for short) is “did not exhibit activity”. In addition, the “Inhibitory activity against IDH1(R132H), in words” value (“Inhibitory activity … in words” below) on IDH1(R132H) [1] was “inactive”. Also, the “Activity against proliferation of BT142 glioma cells” value (“Activity … of BT142 glioma cells” below) in test [3] is on record as “did not exhibit activity”.

Regarding `O=S(=O)(Nc1cc(-c2ccc3ccccc3c2)c(O)c2ccccc12)c1ccc(Br)cc1` [Compound 4, 4-bromo-N-(1-hydroxy-[2,2’-binaphthalen]-4-yl)benzenesulfonamide], the “Inhibitory activity … in words” value at IDH1(R132H) [1] is “inactive”.

On IDH1(R132H) [1], `O=C(O)CCc1cc(NS(=O)(=O)c2ccc(Br)cc2)c2ccccc2c1O` [Compound 5, 3-(4-((4-bromophenyl)sulfonamido)-1-hydroxynaphthalen-2-yl)propanoic acid] showed an inhibitory constant (Ki) of 17.5 µM.

As to `O=P(O)(O)CCc1cc(NS(=O)(=O)c2ccc(Br)cc2)c2ccccc2c1O` [Compound 6, (2-(4-((4-bromophenyl)sulfonamido)-1-hydroxynaphthalen-2-yl)ethyl)phosphonic acid], the inhibition constant (Ki) on IDH1(R132H) [1] worked out at 2.4 µM.

`COc1ccc(S(=O)(=O)Nc2cc(CCC(=O)O)c(O)c3ccccc23)cc1` [Compound 7, 3-(1-hydroxy-4-((4-methoxyphenyl)sulfonamido)naphthalen-2-yl)propanoic acid]: the affinity at IDH1(R132H) [1], expressed as Ki, was 10.2 µM.

In turn, `O=S(=O)(Nc1cc(Br)c(O)c2ccccc12)c1ccc(F)cc1` [Compound 8, N-(3-bromo-4-hydroxynaphthalen-1-yl)-4-fluorobenzenesulfonamide] registered an inhibitory constant (Ki) on IDH1(R132H) [1] of around 25 µM.

On to `Cc1ccc(S(=O)(=O)Nc2cc(Br)c(O)c3ccccc23)cc1` [Compound 9, N-(3-bromo-4-hydroxynaphthalen-1-yl)-4-methylbenzenesulfonamide], for which the inhibitory constant (Ki) on WT IDH1 is above 50 µM; on IDH1(R132H) [1], 1.2 µM; at R132C IDH1, above 50 µM. Besides, the “Mode of inhibition against the cofactor NADPH” value at IDH1(R132H) [4] (variable NADPH, Michaelis-Menten plot) was “noncompetitive mode of action; also recorded: non-competitive inhibitor”. Also, on IDH1(R132H) [4] (variable α-KG, Lineweaver-Burk plot), the “Mode of inhibition against the substrate α-KG” value was “competitive inhibitor”. For the same compound, the “Activity … of BXD-3752 glioma cells” value in test [2] is “did not show activity; also recorded: did not significantly affect growth”. In addition, the “Fold more active than compound 2” value on IDH1(R132H) [1] (IDH1(R132H), vs compound 2) is given as ~ 4 ×. In addition, the “Activity … of BT142 glioma cells” value in test [3] is reported as “strongly inhibited the growth; also recorded: strong activity”.

As for `O=S(=O)(Nc1cc(Br)c(O)c2ccccc12)c1ccc(-c2ccccc2)cc1` [Compound 10, N-(3-bromo-4-hydroxynaphthalen-1-yl)-[1,1’-biphenyl]-4-sulfonamide], the inhibition constant Ki at WT IDH1 is above 50 µM; on IDH1(R132H) [1], 0.6 µM; at R132C IDH1 it was 36 µM. Moreover, the “Activity … of BXD-3752 glioma cells” value in test [2] is recorded as “did not show activity; also recorded: did not significantly affect growth”. For the same compound, the “Activity … of BT142 glioma cells” value in test [3] is “strongly inhibited the growth; also recorded: strong activity”.

As for `O=S(=O)(Nc1cc(Br)c(O)c2ccccc12)c1ccc2ccccc2c1` [Compound 11, N-(3-bromo-4-hydroxynaphthalen-1-yl)naphthalene-2-sulfonamide], the results for the inhibition constant (Ki) on WT IDH1, on IDH1(R132H) [1] and on R132C IDH1 were above 50 µM, 0.8 µM and above 50 µM, respectively.

Turning to `Cc1ccc(S(=O)(=O)Nc2ccc(O)c3ccccc23)cc1` [Compound 12, N-(4-hydroxynaphthalen-1-yl)-4-methylbenzenesulfonamide], the Ki on IDH1(R132H) [1] was 6.8 µM. Besides, the “Fold less active than compound 9” value on IDH1(R132H) [1] (IDH1(R132H), vs compound 9) is listed as ~ 6 fold.

With `O=S(=O)(Nc1ccc(O)c2ccccc12)c1ccccc1` [Compound 13, N-(4-hydroxynaphthalen-1-yl)benzenesulfonamide], at IDH1(R132H) [1], the affinity, expressed as Ki, was 11.1 µM.

On to `O=S(=O)(Nc1ccc(O)c(Oc2ccccc2)c1)c1ccc(Br)cc1` [Compound 14, 4-bromo-N-(4-hydroxy-3-phenoxyphenyl)benzenesulfonamide], for which the “Inhibitory activity … in words” value at IDH1(R132H) [1] is recorded as “Devoid of activity”.

In turn, `O=S(=O)(Nc1ccc(O)cc1)c1ccc(Br)cc1` [Compound 17, 4-bromo-N-(4-hydroxyphenyl)benzenesulfonamide] displayed an inhibition constant Ki on IDH1(R132H) [1] of 7.3 µM.

As to `O=S(=O)(Nc1cccc(Br)c1)c1ccc(Br)cc1` [Compound 18, 4-bromo-N-(3-bromophenyl)benzenesulfonamide], at IDH1(R132H) [1], affinity was put at a Ki of 9 µM.

For the compound `O=S(=O)(Nc1ccccc1)c1ccc(Br)cc1` [Compound 19, 4-bromo-N-phenylbenzenesulfonamide], at IDH1(R132H) [1], the “Inhibitory activity … in words” value is “inactive”.

With `O=S(=O)(Nc1ccc(F)c(Cl)c1)c1ccc(Br)cc1` [Compound 20, 4-bromo-N-(3-chloro-4-fluorophenyl)benzenesulfonamide], the inhibitory constant (Ki) on IDH1(R132H) [1] amounted to 16.1 µM.
